The results in this text go back to publication PMC10500580 (ACS Omega, 2023).

By pIC50 is commonly meant −log10 of the IC50, conventionally taken in molar units.

For one test, the target named is T1, α-amylase (Homo sapiens, UniProt P04746).
T1 sequence (P04746 16-511): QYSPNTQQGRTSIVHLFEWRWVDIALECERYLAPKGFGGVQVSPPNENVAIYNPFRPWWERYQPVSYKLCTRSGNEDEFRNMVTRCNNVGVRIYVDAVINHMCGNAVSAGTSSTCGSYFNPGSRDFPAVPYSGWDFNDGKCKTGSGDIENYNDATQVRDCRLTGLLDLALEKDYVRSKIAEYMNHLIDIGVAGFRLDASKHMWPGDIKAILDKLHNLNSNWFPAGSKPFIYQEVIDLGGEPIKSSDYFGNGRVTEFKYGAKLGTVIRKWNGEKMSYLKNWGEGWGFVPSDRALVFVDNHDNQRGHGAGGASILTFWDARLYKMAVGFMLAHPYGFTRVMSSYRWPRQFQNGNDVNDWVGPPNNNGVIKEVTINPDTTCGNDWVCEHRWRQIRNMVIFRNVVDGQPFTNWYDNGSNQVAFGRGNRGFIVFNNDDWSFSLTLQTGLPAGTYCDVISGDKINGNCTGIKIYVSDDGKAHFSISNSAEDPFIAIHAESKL
Description: In vitro antidiabetic. It is filed as biochemical.

A short description of the next test: Antioxidant. The settings on record: read-out: IC50 antioxidant activity; DPPH, absorbance at 517 nm. The method, boiled down: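 Test compound stocks at 22 mg/mL, diluted to working concentrations. DPPH radical was prepared at 4 mg per 100 mL pure methanol. Sample dilution and DPPH solution were mixed 1:2 by volume and left undisturbed overnight. Ascorbic acid in water served as the reference and was treated the same way. Absorbance was read at 517 nm, in triplicate.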
Background: Loss of DPPH colour is used to gauge radical scavenging.

pIC50: −log10 of the molar value.

As for `CC(C)CCCCCOC(=O)c1ccccc1C(=O)OCCCCCC(C)C` [HR5, bis (6-methylheptyl) phthalate], the pIC50 against α-amylase is 4.93; in “Antioxidant”, 4.81. In addition, the “inhibition against diabetes (in words)” value against α-amylase (conclusion, qualitative grade) is “excellent inhibition”.

With `C=CCOC(=O)c1ccccc1C(=O)OCC` [HR3, 1-allyl 2-ethyl phthalate], the pIC50 in the test “Antioxidant” is 4.82.
